Each structure is given as a SMILES string. Calls of active or inactive are those of the source. No cut-off for these calls is given here. Residues, ends and D or L forms follow the SMILES beside them. Bounds are passed on as bounds.

Experiment [1] concerns the target T1, Proteasome Macropain subunit MB1 (Homo sapiens) (UniProt P28074).
T1 sequence (whole entry): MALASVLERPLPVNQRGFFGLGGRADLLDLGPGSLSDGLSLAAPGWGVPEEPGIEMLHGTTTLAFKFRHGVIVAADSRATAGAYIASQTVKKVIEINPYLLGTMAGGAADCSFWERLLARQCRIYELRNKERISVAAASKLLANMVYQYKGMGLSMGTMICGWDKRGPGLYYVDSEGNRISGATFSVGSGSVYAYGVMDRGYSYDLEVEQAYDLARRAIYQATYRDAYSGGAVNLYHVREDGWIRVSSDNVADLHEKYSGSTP
Put plainly: Stimulation of 20S proteasome chymotrypsin like activity in human primary fibroblasts preincubated for 24 hrs followed by Suc-LLVY-AMC substrate addition and measured at 2 mins interval up to 60 mins by fluorescence assay. In outline: (§1)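 Fibroblasts (GM04390, 3% O2, 37 °C) exposed to 0.1–20 μM peptide or DMSO for 24 h after Optimem switch. Cells scraped, lysed in 50 mM Tris/HCl pH 7.4, 5 mM MgCl2, 1 mM DTT by mechanical lysis and freeze fractionation. Bradford-normalised lysate (1 μg in 100 μL) incubated with 50 μM Suc-LLVY-AMC; fluorescence ex 370/em 460 nm.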

Experiment [2] deals with T2, 20S proteasome (Homo sapiens) (UniProt P49721+P20618+P28074+P28062+P28065+P28072+P25786+P25787+P25788+P25789+P28066+P60900+O14818+Q8TAA3+P40306+A5LHX3+P49720+P28070+Q99436). As to the kind of experiment: Effect on alpha-face conformations of latent human erythrocytes 20S proteasome assessed as intermediate state conformation at 1 uM by atomic force microscopic method (reference value: 22%).

The target in experiment [3] is T2, 20S proteasome (Homo sapiens). Put plainly: Negative allosteric modulation of SDS-activated human erythrocytes 20S proteasome assessed as reduction in human alpha-synuclein degradation at 1 uM after 1 hr by SDS-PAGE analysis. In outline: (§2)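 Human α-synuclein or yeast enolase digested by human 20S activated with 0.01% SDS (20S:substrate 1:100 pmol α-syn, 1:10 pmol enolase) in 20 mM HEPES pH 7.4 at 37 °C for 1 h (α-syn) or 4 h (enolase). DMSO at or below 0.05%. SDS–PAGE (12% or 10%) with Coomassie staining; remaining substrate densitometry as percent of control; at least three experiments, mean ± SEM.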

Experiment [4] deals with Proteasome subunit beta type-6 (Homo sapiens) (UniProt P28072). Put plainly: Positive allosteric modulation of latent human erythrocytes 20S proteasome caspase like activity at 10 uM using Z-LLE-AMC as substrate measured every 1 min up to 60 mins by fluorescence assay relative to control.
Proteasome subunit beta type-6 (Homo sapiens), sequence (P28072 whole entry, looked up): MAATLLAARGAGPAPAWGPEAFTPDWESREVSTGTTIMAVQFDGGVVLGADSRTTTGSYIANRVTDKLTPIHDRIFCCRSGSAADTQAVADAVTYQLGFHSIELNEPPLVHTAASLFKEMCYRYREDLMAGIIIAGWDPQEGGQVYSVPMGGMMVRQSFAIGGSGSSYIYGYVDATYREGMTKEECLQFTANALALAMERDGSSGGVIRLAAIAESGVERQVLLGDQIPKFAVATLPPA
In experiment [5] the target is T1, Proteasome Macropain subunit MB1 (Homo sapiens). Put plainly: Negative allosteric modulation of SDS-activated human erythrocytes 20S proteasome chymotrypsin like activity up to 10 uM using LFP as substrate measured every 2 mins up to 60 mins by fluorescence assay.
Experiment [6] addresses T2, 20S proteasome (Homo sapiens). As to the kind of experiment: Positive allosteric modulation of SDS-activated human erythrocytes 20S proteasome assessed as increase in yeast enolase degradation at 10 uM after 4 hr by SDS-PAGE analysis.
In experiment [7] the target is T1, Proteasome Macropain subunit MB1 (Homo sapiens). As to the kind of experiment: Positive allosteric modulation of latent human erythrocytes 20S proteasome chymotrypsin like activity using LFP as substrate measured every 2 mins up to 60 mins by fluorescence assay.
In experiment [8] the target is T3, Proteasome component C5 (Homo sapiens) (UniProt P20618).
T3 sequence (whole entry): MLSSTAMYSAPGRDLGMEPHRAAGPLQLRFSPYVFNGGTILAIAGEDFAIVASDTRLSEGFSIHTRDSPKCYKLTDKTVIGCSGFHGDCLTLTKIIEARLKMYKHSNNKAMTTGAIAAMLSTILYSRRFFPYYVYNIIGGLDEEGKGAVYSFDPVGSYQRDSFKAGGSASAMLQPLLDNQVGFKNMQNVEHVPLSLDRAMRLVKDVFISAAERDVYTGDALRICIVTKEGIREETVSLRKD
Put plainly: Positive allosteric modulation of latent human erythrocytes 20S proteasome caspase like activity at 10 uM measured every 1 min up to 60 mins by fluorescence assay relative to control.

Experiment [9] deals with T2, 20S proteasome (Homo sapiens). As to the kind of experiment: Effect on alpha-face conformations of latent human erythrocytes 20S proteasome assessed as open state conformation at 1 uM by atomic force microscopic method (reference value: 7%).
Experiment [10] deals with T1, Proteasome Macropain subunit MB1 (Homo sapiens). As to the kind of experiment: Negative allosteric modulation of 10 uM Rpt5-activated human erythrocytes 20S proteasome chymotrypsin like activity up to 10 uM using Suc-LLVY-AMC as substrate measured every 1 min up to 60 mins by fluorescence assay.
For experiment [11] the target is unchanged. Put plainly: Positive allosteric modulation of latent human erythrocytes 20S proteasome chymotrypsin like activity at 25 uM using Suc-LLVY-AMC as substrate measured every 2 mins up to 60 mins by fluorescence assay relative to control.
Experiment [12] shares this target. As to the kind of experiment: Stimulation of 20S proteasome chymotrypsin like activity in human primary fibroblasts at 10 uM preincubated for 24 hrs followed by Suc-LLVY-AMC substrate addition and measured at 2 mins interval up to 60 mins by fluorescence assay relative to control. In outline: as §1
Experiment [13] concerns the target T2, 20S proteasome (Homo sapiens). Put plainly: Positive allosteric modulation of SDS-activated human erythrocytes 20S proteasome assessed as increase in human alpha-synuclein degradation at 10 uM after 1 hr by SDS-PAGE analysis.
In experiment [14] the target is T1, Proteasome Macropain subunit MB1 (Homo sapiens). Put plainly: Positive allosteric modulation of latent human erythrocytes 20S proteasome chymotrypsin like activity at 25 uM using LFP as substrate measured every 2 mins up to 60 mins by fluorescence assay relative to control.
Experiment [15] shares this target. As to the kind of experiment: Positive allosteric modulation of 1 uM Rpt5-activated human erythrocytes 20S proteasome chymotrypsin like activity up to 10 uM using Suc-LLVY-AMC as substrate measured every 1 min up to 60 mins by fluorescence assay.
Experiment [16] addresses T2, 20S proteasome (Homo sapiens). Put plainly: Positive allosteric modulation of SDS-activated human erythrocytes 20S proteasome assessed as increase in yeast enolase degradation at 1 uM after 4 hr by SDS-PAGE analysis relative to control.
The target of experiment [17] is T3, Proteasome component C5 (Homo sapiens). Put plainly: Negative allosteric modulation of SDS-activated human erythrocytes 20S proteasome caspase like activity at lower concentration using Z-LLE-AMC as substrate measured every 2 mins up to 60 mins by fluorescence assay.
Experiment [18] concerns the target T2, 20S proteasome (Homo sapiens). Put plainly: Negative allosteric modulation of SDS-activated human erythrocytes 20S proteasome assessed as reduction in human alpha-synuclein degradation at 10 uM after 1 hr by SDS-PAGE analysis. In outline:
as §2

Experiment [19] shares this target. As to the kind of experiment: Negative allosteric modulation of SDS-activated human erythrocytes 20S proteasome assessed as reduction in yeast enolase degradation at 1 uM after 4 hr by SDS-PAGE analysis.
Experiment [20] deals with T1, Proteasome Macropain subunit MB1 (Homo sapiens). As to the kind of experiment: Positive allosteric modulation of latent human erythrocytes 20S proteasome chymotrypsin like activity at 5 uM using Suc-LLVY-AMC as substrate measured every 2 mins up to 60 mins by fluorescence assay relative to control.
In experiment [21] the target is Proteasome Macropain subunit (Homo sapiens) (UniProt P49721). As to the kind of experiment: Negative allosteric modulation of SDS-activated human erythrocytes 20S proteasome trypsin like activity at 10 uM using Boc-LRR-AMC as substrate measured every 2 mins up to 60 mins by fluorescence assay.
Proteasome Macropain subunit (Homo sapiens), sequence (P49721 whole entry): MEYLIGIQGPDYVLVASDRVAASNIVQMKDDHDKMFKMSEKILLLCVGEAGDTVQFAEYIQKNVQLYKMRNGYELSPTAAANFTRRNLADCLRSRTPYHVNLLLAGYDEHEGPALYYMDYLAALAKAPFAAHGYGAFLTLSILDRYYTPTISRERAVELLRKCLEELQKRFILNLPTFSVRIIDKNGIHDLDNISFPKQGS
Experiment [22] deals with T1, Proteasome Macropain subunit MB1 (Homo sapiens). Put plainly: Positive allosteric modulation of latent human erythrocytes 20S proteasome chymotrypsin like activity up to 10 uM using LFP as substrate measured every 2 mins up to 60 mins by fluorescence assay.
The target is the same in experiment [23]. As to the kind of experiment: Positive allosteric modulation of latent human erythrocytes 20S proteasome chymotrypsin like activity up to 10 uM using LFP as substrate measured every 2 mins up to 60 mins by fluorescence assay.
In experiment [24] the target is T2, 20S proteasome (Homo sapiens). Put plainly: Negative allosteric modulation of SDS-activated human erythrocytes 20S proteasome assessed as reduction in yeast enolase degradation at 10 uM after 4 hr by SDS-PAGE analysis.

Take `C[C@H](NC(=O)[C@H](Cc1ccc(O)cc1)NC(=O)[C@H](Cc1ccc(O)cc1)NC(=O)[C@@H]1CCCN1C(=O)[C@@H]1CCCN1C(=O)[C@@H]1CCCN1C(=O)[C@@H]1CCCN1C(=O)[C@H](CCCNC(=N)N)NC(=O)[C@H](CCCNC(=N)N)NC(=O)[C@@H](N)CCCNC(=N)N)C(=O)O` (H-RRRPPPPYYA-OH): the Activity entry is “Dose-dependent effect” in experiment [1], 36% in [2], “Dose-dependent effect” in experiment [7] and 18% in [9]. Besides, the result in experiment [3], in experiment [5] and in experiment [10] was inactive. The fold change (FC) in experiment [4] is 5 to 7; in experiment [8], 5 to 7; in [11] it was under 7; in experiment [12], 3; in [14] it was 14; in [15] it was 2. In [16], the fold change (FC) is over 2. For the same compound, the result in [6] and in [13] was Active.

In the case of `CC(C)C[C@H](NC(=O)[C@@H]1CCCN1C(=O)[C@@H]1CCCN1C(=O)[C@@H]1CCCN1C(=O)[C@@H]1CCCN1C(=O)[C@H](CCCNC(=N)N)NC(=O)[C@H](CCCNC(=N)N)NC(=O)[C@@H](N)CCCNC(=N)N)C(=O)N[C@@H](Cc1ccc(O)cc1)C(=O)N[C@@H](C)C(=O)O` (H-RRRPPPPLYA-OH), the outcome in experiment [3] and in experiment [5] was inactive. Besides, the fold change (FC) in experiment [4] was 5 to 7; in [8], 5 to 7; in [11] it was under 7. In addition, the result in experiment [6], in experiment [13] and in [16] was Active. The Activity result in [7] is “Dose-dependent effect”.

Consider `CC(C)C[C@H](NC(=O)[C@H](Cc1ccc(O)cc1)NC(=O)[C@H](CCCNC(=N)N)NC(=O)[C@H](CCCNC(=N)N)NC(=O)[C@@H](N)CCCNC(=N)N)C(=O)N1CCC[C@H]1C(=O)N[C@@H](CCCNC(=N)N)C(=O)N[C@@H](Cc1c[nH]c2ccccc12)C(=O)NCC(N)=O` (H-RRRYLPRWG-NH2), for which the outcome in experiment [17], in experiment [5], in experiment [18] and in experiment [21] was Active. The result in experiment [19], in experiment [22], in experiment [23] and in [24] was inactive. This compound displayed a fold change (FC) in [20] of 2.
